Experimental data reported in ChEMBL document CHEMBL1156993, “Benzyl prolinate derivatives as novel selective KCC2 blockers” (Bioorg Med Chem Lett, 2010).
In brackets after ≈: the same amount, converted by molar mass. One block for each molecule: values may come before it.

Columns and labels:
[1] = molecular target: T1, Solute carrier family 12 member 5 (Rattus norvegicus, UniProt Q63633); assay: Antagonist activity of rat KCC2 transporter expressed in human SK-Hep cells assessed as inhibition of N-ethylmaleimide-mediated Rb+ influx after 10 mins by atomic absorption spectroscopy; format: functional, cell-based
T1 sequence (Q63633 whole entry): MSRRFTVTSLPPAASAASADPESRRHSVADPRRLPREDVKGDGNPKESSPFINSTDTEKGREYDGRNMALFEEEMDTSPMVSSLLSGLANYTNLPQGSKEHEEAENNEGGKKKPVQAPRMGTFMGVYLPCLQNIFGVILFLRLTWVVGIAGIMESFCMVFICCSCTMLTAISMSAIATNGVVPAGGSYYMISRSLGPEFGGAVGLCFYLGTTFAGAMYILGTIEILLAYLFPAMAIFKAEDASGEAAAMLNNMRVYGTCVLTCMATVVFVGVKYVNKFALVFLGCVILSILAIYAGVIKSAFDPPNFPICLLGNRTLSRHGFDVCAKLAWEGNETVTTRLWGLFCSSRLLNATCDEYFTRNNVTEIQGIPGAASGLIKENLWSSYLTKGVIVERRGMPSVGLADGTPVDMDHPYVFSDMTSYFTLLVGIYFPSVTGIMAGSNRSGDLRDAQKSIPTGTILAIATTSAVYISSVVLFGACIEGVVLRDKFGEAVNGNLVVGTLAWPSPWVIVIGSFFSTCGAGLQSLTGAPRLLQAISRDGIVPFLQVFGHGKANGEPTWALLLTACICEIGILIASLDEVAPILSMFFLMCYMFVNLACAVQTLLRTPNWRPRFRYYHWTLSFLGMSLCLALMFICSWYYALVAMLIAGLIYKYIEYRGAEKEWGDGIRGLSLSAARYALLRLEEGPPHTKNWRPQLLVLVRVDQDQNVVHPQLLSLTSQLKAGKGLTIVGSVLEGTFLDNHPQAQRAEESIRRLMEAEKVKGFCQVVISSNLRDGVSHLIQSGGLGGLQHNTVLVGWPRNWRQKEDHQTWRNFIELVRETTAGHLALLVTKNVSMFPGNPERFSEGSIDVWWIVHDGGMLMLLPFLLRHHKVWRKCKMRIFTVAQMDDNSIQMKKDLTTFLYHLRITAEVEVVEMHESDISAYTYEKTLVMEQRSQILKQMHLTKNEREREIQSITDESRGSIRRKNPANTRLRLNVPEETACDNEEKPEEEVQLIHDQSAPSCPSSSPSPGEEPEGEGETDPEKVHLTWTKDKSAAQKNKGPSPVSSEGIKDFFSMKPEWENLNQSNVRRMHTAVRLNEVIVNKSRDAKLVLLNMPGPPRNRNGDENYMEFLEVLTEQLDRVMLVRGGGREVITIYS
Procedure, shortened: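 Rat KCC2 stably expressed in a selected clone. The co-transporter is activated with N-ethylmaleimide in the presence of the test compound, and Rb+ influx is started by adding 5 mM RbCl to the extracellular medium. Influx is stopped after 10 min by repeated washes. Intracellular Rb+ is measured by atomic absorption spectroscopy, and IC50 is reported.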

[2] = Aqueous solubility in PBS buffer at pH 7.4; format: physicochemical
[3] = Intrinsic clearance in rat microsomes assessed per mg of protein; format: ADME, Microsome
[4] = Intrinsic clearance in rat hepatocytes assessed per 10^6 cells
[5] = Antagonist activity to dog NKCC1 transporter expressed in MDCK cells assessed as inhibition of Cl- free medium-stimulated Rb+ influx at 100 uM after 45 mins by atomic absorption spectroscopy; format: functional, Canis lupus familiaris; conditions: for inhibition at 100 µM: Canis lupus familiaris, MDCK, 0.75 h
Procedure, shortened: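 MDCK cells express endogenous canine NKCC1. NKCC1 is activated by incubating the cells for 2 h in Cl−-free medium. Rb+ influx is then stimulated for 45 min by adding 20 mM RbCl to the extracellular solution. Intracellular Rb+ is quantified by atomic absorption spectroscopy, and results are given as percent inhibition.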

[6] = Cmax in Wistar rat at 6 mg/kg, po; format: ADME, organism-based; set-up: dose 6 mg/kg, route oral; conditions: in vivo
Procedure, shortened: (§1)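 Male Wistar rats are dosed at 1 mg/kg iv for half-life and clearance, and at 6 mg/kg po for AUC, Cmax and oral bioavailability.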

[7] = Half life in Wistar rat at 1 mg/kg, iv; format: ADME, organism-based; set-up: dose 1 mg/kg, route intravenous; conditions: in vivo; procedure, shortened: as §1
[8] = Clearance in Wistar rat at 1 mg/kg, iv; format: ADME, organism-based; set-up: dose 1 mg/kg, route intravenous; conditions: in vivo; procedure, shortened: as §1
[9] = Oral bioavailability in Wistar rat at 6 mg/kg; format: ADME, organism-based; conditions: in vivo; procedure, shortened: as §1
[10] = AUC in Wistar rat at 6 mg/kg, po; format: ADME, organism-based; set-up: dose 6 mg/kg, route oral; conditions: plasma; procedure, shortened: as §1
CYP3A4 = CYP3A4 (Homo sapiens, UniProt P08684); assay: Inhibition of human CYP3A4 at 50 uM; format: ADME
CYP2C9 = CYP2C9 (Homo sapiens, UniProt P11712); assay: Inhibition of human CYP2C9 at 50 uM; format: ADME
CYP2D6 = CYP2D6 (Homo sapiens, UniProt P10635); assay: Inhibition of human CYP2D6 at 50 uM; format: ADME
CYP2C19 = CYP2C19 (Homo sapiens, UniProt P33261); assay: Inhibition of human CYP2C19 at 50 uM; format: ADME
[11] = Apparent permeability across human Caco-2 cells; format: ADME, cell-based
[12] = Drug level in NMRI mouse brain at 43.3 mg/kg, ip after 5 mins; format: ADME, organism-based; set-up: dose 43.3 mg/kg, route intraperitoneal; conditions: read-out: Drug uptake
Procedure, shortened: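 NMRI mice are dosed ip at 43.3 mg/kg. Plasma and brain exposure are determined 5 min after dosing, and free brain concentration is reported.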

Chain of CYP3A4 (P08684 whole entry): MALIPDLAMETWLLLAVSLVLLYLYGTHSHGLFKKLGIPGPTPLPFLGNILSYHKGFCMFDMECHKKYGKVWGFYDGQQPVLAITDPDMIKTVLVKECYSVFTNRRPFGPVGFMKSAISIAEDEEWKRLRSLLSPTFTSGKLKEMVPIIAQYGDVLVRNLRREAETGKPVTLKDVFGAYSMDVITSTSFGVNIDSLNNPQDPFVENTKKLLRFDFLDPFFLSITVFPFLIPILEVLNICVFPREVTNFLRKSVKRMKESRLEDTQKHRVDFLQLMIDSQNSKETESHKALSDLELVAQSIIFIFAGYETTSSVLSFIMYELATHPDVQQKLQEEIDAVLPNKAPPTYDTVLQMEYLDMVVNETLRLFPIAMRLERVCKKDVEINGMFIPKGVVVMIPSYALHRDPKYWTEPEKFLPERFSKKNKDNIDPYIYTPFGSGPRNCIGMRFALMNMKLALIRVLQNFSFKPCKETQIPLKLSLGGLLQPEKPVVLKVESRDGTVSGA
Chain of CYP2C9 (P11712 whole entry): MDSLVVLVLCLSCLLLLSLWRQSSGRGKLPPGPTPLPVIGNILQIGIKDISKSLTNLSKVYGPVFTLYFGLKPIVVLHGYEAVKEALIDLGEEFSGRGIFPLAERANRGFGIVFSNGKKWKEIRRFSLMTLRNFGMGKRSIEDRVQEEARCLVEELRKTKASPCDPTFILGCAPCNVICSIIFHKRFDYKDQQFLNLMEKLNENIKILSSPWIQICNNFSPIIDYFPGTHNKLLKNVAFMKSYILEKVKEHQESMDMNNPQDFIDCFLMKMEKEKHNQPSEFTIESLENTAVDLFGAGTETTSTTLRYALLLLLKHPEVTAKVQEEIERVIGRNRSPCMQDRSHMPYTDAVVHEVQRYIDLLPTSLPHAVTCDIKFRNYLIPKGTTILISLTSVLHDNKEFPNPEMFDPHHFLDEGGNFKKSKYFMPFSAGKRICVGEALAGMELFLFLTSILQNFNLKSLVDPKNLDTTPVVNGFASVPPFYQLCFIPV
Chain of CYP2D6 (P10635 whole entry): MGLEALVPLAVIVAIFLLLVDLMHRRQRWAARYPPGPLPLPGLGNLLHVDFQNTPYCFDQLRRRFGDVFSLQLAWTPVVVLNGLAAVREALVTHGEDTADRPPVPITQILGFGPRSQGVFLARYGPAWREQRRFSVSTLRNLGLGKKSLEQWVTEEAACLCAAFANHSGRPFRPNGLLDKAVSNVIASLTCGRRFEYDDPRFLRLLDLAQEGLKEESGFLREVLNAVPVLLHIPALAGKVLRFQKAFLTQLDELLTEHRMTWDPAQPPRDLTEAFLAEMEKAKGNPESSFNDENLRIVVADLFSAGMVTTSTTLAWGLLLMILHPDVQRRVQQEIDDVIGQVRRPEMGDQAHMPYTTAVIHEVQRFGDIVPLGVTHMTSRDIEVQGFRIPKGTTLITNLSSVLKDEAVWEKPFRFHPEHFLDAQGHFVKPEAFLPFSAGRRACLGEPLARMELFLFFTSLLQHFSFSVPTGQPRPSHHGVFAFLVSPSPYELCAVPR
Chain of CYP2C19 (P33261 whole entry): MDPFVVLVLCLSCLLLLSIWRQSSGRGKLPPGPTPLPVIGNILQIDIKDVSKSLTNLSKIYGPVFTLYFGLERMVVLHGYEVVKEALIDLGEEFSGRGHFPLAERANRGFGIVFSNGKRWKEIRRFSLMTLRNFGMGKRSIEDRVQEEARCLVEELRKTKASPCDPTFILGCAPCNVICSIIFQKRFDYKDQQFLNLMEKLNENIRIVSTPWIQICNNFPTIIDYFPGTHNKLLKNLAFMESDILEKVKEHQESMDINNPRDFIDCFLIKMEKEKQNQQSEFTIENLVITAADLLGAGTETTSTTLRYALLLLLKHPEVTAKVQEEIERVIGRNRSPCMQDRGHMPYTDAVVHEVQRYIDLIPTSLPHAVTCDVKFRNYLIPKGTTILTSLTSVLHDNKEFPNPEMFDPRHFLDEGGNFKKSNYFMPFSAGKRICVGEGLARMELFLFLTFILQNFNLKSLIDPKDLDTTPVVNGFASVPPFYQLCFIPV

IC50 [1]: > 100000 nM
Compound: CCN1CCCC1(Cc1ccccc1)C(=O)OCc1ccccc1 (stereo unspecified)

IC50 [1]: 320 nM
Compound: CC(=O)N1CCCC1(Cc1ccccc1)C(=O)OCc1ccccc1 (single isomer, unassigned; (+))
inhibition (INH) [5]: 14%

IC50 [1]: 4000 nM
Compound: O=C(c1ccccc1)N1CCCC1(Cc1ccccc1)C(=O)OCc1ccccc1 (stereo unspecified)

IC50 [1]: 790 nM | Cmax [6]: 11.9 ng/mL | solubility [2]: 2 µg/mL (≈ 5.93 µM) | half-life [7]: 2.4 h | microsomal CLint [3]: 385 µL/min/mg | clearance [8]: 61 mL/min/kg | bioavailability [9]: 0.5% | hepatocyte CLint [4]: 28 µL/min/1e6 cells | AUC [10]: 8.6 ng·h/mL
Compound: CC(=O)N1CCCC1(Cc1ccccc1)C(=O)OCc1ccccc1 (racemic)
inhibition (INH) [5]: 44%

IC50 [1]: 8000 nM
Compound: CC(=O)N1CCCC1(CCc1ccccc1)C(=O)OCc1ccccc1 (stereo unspecified)

IC50 [1]: 400 nM
Compound: COC(=O)N1CCCC1(Cc1ccccc1)C(=O)OCc1ccccc1 (stereo unspecified)

IC50 [1]: 10000 nM
Compound: CC(=O)N1CCCC1(Cc1ccccc1)C(=O)OCCc1ccccc1 (stereo unspecified)

IC50 [1]: 400 nM | solubility [2]: 10 µg/mL (≈ 27.2 µM) | microsomal CLint [3]: 333 µL/min/mg | hepatocyte CLint [4]: 23 µL/min/1e6 cells
Compound: COc1ccc(CC2(C(=O)OCc3ccccc3)CCCN2C(C)=O)cc1 (stereo unspecified)
inhibition at 100 µM [5]: 59%

IC50 [1]: 2000 nM
Compound: CCNC(=O)N1CCCC1(Cc1ccccc1)C(=O)OCc1ccccc1 (stereo unspecified)

Continued, molecule first:

Compound: CC(=O)N1CCCC1(Cc1ccc(F)c(C(F)(F)F)c1)C(=O)OCc1ccccc1 (stereo unspecified)
IC50 [1]: 60 nM | solubility [2]: 0.5 µg/mL (≈ 1.18 µM) | microsomal CLint [3]: 356 µL/min/mg | hepatocyte CLint [4]: 20 µL/min/1e6 cells | inhibition at 100 µM [5]: 24%

Compound: COC(=O)C1(Cc2ccccc2)CCCN1C(C)=O (stereo unspecified)
IC50 [1]: > 100000 nM

Compound: CC(=O)N1CCCC1(Cc1ccc(F)cc1)C(=O)OCc1ccccc1 (stereo unspecified)
IC50 [1]: 200 nM

Compound: CC(=O)N1CCCC1(Cc1ccccc1)C(=O)OCc1ccc(C(F)(F)F)cc1 (stereo unspecified)
IC50 [1]: 5000 nM

Compound: CC(=O)N1CCCC1(Cc1ccc(C)cc1)C(=O)OCc1ccccc1 (stereo unspecified)
IC50 [1]: 790 nM

Compound: CC(=O)N1CCCC1(Cc1ccccc1C#N)C(=O)OCc1ccccc1 (stereo unspecified)
IC50 [1]: 5000 nM

Compound: CC(=O)N1CCCC1(Cc1ccc(S(C)(=O)=O)cc1)C(=O)OCc1ccccc1 (stereo in doubt; 13)
IC50 [1]: 1000 nM | inhibition at 50 µM (CYP3A4): < 30% | Cmax [6]: 457 ng/mL | solubility [2]: 500 µg/mL (≈ 1200 µM) | half-life [7]: 0.3 h | microsomal CLint [3]: 16 µL/min/mg | inhibition at 50 µM (CYP2C9): < 30% | inhibition at 50 µM (CYP2D6): < 30% | clearance [8]: 26 mL/min/kg | bioavailability [9]: 18% | hepatocyte CLint [4]: 12 µL/min/1e6 cells | inhibition at 50 µM (CYP2C19): < 30% | inhibition at 100 µM [5]: 35% | Papp [11]: 31 ×10⁻⁶ cm/s | concentration at 5 min [12]: 6 µM | AUC [10]: 726 ng·h/mL

Compound: CC(=O)N1CCCC1(Cc1ccccc1)C(=O)OC(C)c1ccccc1 (stereo unspecified)
IC50 [1]: 4000 nM

Compound: CC(=O)N1CCCC1(Cc1ccsc1)C(=O)OCc1ccccc1 (stereo unspecified)
IC50 [1]: 790 nM

Compound: CC(=O)N1CCCC1(Cc1cccc(C#N)c1)C(=O)OCc1ccccc1 (stereo unspecified)
IC50 [1]: 320 nM

Compound: CC(=O)N1CCCC1(Cc1ccccc1)C(=O)OCc1ccc(C)cc1 (stereo unspecified)
IC50 [1]: 790 nM

Compound: CC(=O)N1CCCC1(Cc1ccccc1)C(=O)OCc1ccc(S(C)(=O)=O)cc1 (stereo unspecified)
IC50 [1]: > 100000 nM

Compound: CCC1(C(=O)OCc2ccccc2)CCCN1C(C)=O (stereo unspecified)
IC50 [1]: 80000 nM

Compound: CC(=O)N1CCCC1(Cc1ccccc1)C(=O)OCc1ccc(Cl)cc1 (stereo unspecified)
IC50 [1]: 1300 nM

Compound: CC(=O)N1CCCC1(Cc1ccc(C#N)cc1)C(=O)OCc1ccccc1 (stereo unspecified)
IC50 [1]: 160 nM | solubility [2]: 20 µg/mL (≈ 55.2 µM) | microsomal CLint [3]: 123 µL/min/mg | hepatocyte CLint [4]: 31 µL/min/1e6 cells | inhibition at 100 µM [5]: 31%
